From PubChem
PGC1a Ac signal = compounds raising PGC1a acetylation signal, primary screen, PGC1a modulator project, cell-based, U2OS, AlphaScreen, signal-increasing mode. 0.21% of 350,000 active. activation, % at 15.6 µM. overnight;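 active means every replicate reaching activation of at least 50%, whatever the mean replicate activation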;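 further: hits raise the AlphaScreen acetylation signal above neutral controls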
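System – flag-PGC1a/GCN5 U2OS cells · Quantity – 7000 U2OS cells per well · Signal – AlphaScreen proximity luminescence, anti-acetyl-lysine antibody · Schedule – overnight compound treatment, 37 °C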
Starred values were filed as active, the others as inactive. The entries come from a sample that favours hits as a whole.

SMILES | PGC1a Ac signal
CCOC(=O)C1CCN(C2=NC(=O)/C(=C/c3ccc(O)cc3)S2)CC1 | -41
Cc1c(/C=N/Nc2nc3ccccc3[nH]2)c2ccccc2n1C | 121*
Cc1nn(C)c(C)c1N1C(=O)c2cccc3c(Br)ccc(c23)C1=O | -78
CCc1ccc(C(=O)Nc2cccnc2Oc2ccc(Cl)cc2)cc1 | -87
COC(=O)C1=C(N)OC2=C(C(=O)CC(C)(C)C2)C1c1cccs1 (stereo unspecified) | 57*
C=CCNc1nnc(SC2CC(=O)N(c3ccc(OC)cc3)C2=O)s1 (stereo unspecified) | 75*
COc1ccc(NC(=O)C/C(C)=N/NC(=O)C(=O)NC(C)C)c(OC)c1 | -48
O=C(Cc1cccs1)N/N=C/C(Br)=C/c1ccccc1 | 81*
COc1cccc(C(=O)N/N=C/C(Br)=C/c2ccccc2)c1 | 101*
O=CNCCc1nc2ccccc2n1CCc1ccccc1 | -53
O=C(CCNC(=O)C1CCN(S(=O)(=O)c2ccc(F)cc2)CC1)NCc1ccccc1Cl | 64*
Cc1c(C(=S)Nc2ccccc2)cnn1-c1ccc([N+](=O)[O-])cc1 | 71*
CCc1oc2c(C)c(O)ccc2c(=O)c1-c1ccc2ccccc2n1 | -49
O=Nc1c2nc3ccccc3n(O)c-2c2ccccc12 | 61*
COc1ccccc1-c1ccc([C@@H]2[C@H](CO)N(C(C)=O)C23CN(C(C)=O)C3)cc1 | -58
Cc1noc(C)c1S(=O)(=O)Nc1cccc2c1O[C@@H](CN(C)Cc1ccncc1)[C@@H](C)CN([C@@H](C)CO)C2=O | -51
COc1ccc(C#Cc2c(-c3ccccc3)n(-c3ccccc3)c3ccc(CO)cc23)cc1 | 71*
COc1cc(OC)c2c(-c3cccc(-c4cccc(C)c4)c3)cc(=O)oc2c1 | 60*
O=C(Nc1cccc(Cl)c1)Nc1ccc2c(c1)OCO2 | -59
CC(=O)c1cccc(-c2ccnc3c2CC(C(=O)NCc2ccco2)O3)c1 (stereo unspecified) | 52*
Cn1nnnc1SC1CC(=O)N(c2ccccc2)C1=O (stereo unspecified) | -44
COc1ccc(NC(=O)N[C@@H]2CC[C@H](CCn3cc(-c4ccccc4F)nn3)O[C@H]2CO)cc1 | -62
COc1ccc(-c2cc(C(=O)N/N=C/c3cc(OC)c(OC)cc3OC)c3ccccc3n2)cc1 | -45
COc1ccc(C(=O)Sc2nncc3ccccc23)cc1 | -42
CCCC1S/C(=N/N=C/c2ccc(C)cc2)N(Cc2ccc(OC)cc2)C1=O (stereo unspecified) | -40
SMILES | PGC1a Ac signal
O=C(C[C@H]1CC[C@@H](NS(=O)(=O)c2ccc(F)cc2)[C@H](CO)O1)N1CCN(c2ccccc2)CC1 | -50
CCN1CCN(Cc2ccc(NC(=O)c3cc(NC(=O)c4cncc(-c5ccc(C#N)cc5)c4)cc(OC)c3)cc2C(F)(F)F)CC1 | -86
N#C/C(=C(/O)c1cc2ccccc2o1)c1nc2ccccc2s1 | -44
COc1cc(Cl)c(S(=O)(=O)N2CC(C)OC(C)C2)cc1Cl (stereo unspecified) | 89*
Cc1ccc(N2C(=O)c3ccccc3NC2C(C)Cc2ccc3c(c2)OCO3)cc1 (stereo unspecified) | -40
CCCNC(=O)c1nnsc1S(=O)c1ccc(Cl)cc1 (stereo unspecified) | 148*
O=C(N/N=C/c1ccc([N+](=O)[O-])o1)c1ccc(O)cc1 | 64*
CCOc1ccc2nnc(-c3ccc(Br)cc3)n2n1 | 52*
Cc1ccc(N2CCN(CC(O)COC3CCCCC3)CC2)cc1 (stereo unspecified) | 82*
COc1ccc(S(=O)(=O)N[C@@H]2CC[C@H](CCNC(=O)c3ccccc3F)O[C@H]2CO)cc1 | -43
C=C1C(=O)[C@]23C[C@H]1CC[C@H]2[C@]1(C)[C@@H](OC(C)=O)CC[C@@](C)(C(=O)OC)[C@H]1C[C@@H]3OC(C)=O | -94
COc1cc(OC)cc(C(=O)N[C@H](C(=O)OCC(=O)NC(=O)NC(C)(C)C)C(C)C)c1 | -43
COc1ccc(C#Cc2cnc3c(c2)C(=O)N([C@H](C)CO)C[C@H](C)[C@H](CN(C)S(=O)(=O)c2cccs2)O3)cc1OC | 61*
O=C(O)C1CCCN1S(=O)(=O)c1ccc(Br)s1 (stereo not drawn) (tested in a mixture with another compound) | -42
CCOC(=O)c1c(CN2CCN(CC#N)CC2)n(C)c2cc(Br)c(OC)cc12 | 69*
CCCN(CCC)S(=O)(=O)c1ccc(C(=O)Nc2nnc(CSC)o2)cc1 | -45
Cc1ccc(S(=O)(=O)N2CCN(S(=O)(=O)c3ccc(C)cc3)C2c2ccccc2)cc1 | 110*
COc1cc(-c2cnc3c(NC=O)cc(-c4ccc(C)cc4)cn23)cc(OC)c1OC | 89*
CCOc1ccc(C(C)=O)cc1CSC(=N)N | -40
O=C(O)c1ccccc1C(=O)N1CCN(C(=O)c2ccccc2Cl)CC1 | -50
O=S(=O)(c1ccc(NC(=S)NCc2cccnc2)cc1)N1CCCCC1 | 89*
Cc1cccc(N2C(=O)C(Cl)=C(N3CCOCC3)C2=O)c1 | -81
N#C[C@@H]1[C@H](c2ccccc2C2=CCCCC2)[C@H](CO)N1C(=O)Cc1ccncc1 | -45
COC(C[C@H]1O[C@@H]1[C@H](O)[C@H](C)OCc1ccccc1)OC | -47
CCCN(C)C[C@H]1Oc2cc(C#C[C@@H](C)O)ccc2S(=O)(=O)N([C@@H](C)CO)C[C@H]1C | -54
SMILES | PGC1a Ac signal
CC(C)c1nc2sc3c(NCc4ccco4)ncnc3c2c2c1COC(C)(C)C2 | -59
CCn1nnc(NC(=O)c2ccc(C(C)(C)C)cc2)n1 | -41
CC(=O)[C@H]1CC[C@H]2[C@@H]3CC=C4C[C@@H](OS(=O)(=O)O)CC[C@]4(C)[C@H]3CC[C@]12C | -47
CC1=CC(=O)C=C(C)C1=NOS(=O)(=O)c1ccccc1 | 61*
COc1ccc(/C=N/NC(=O)c2ccn[nH]2)cc1CN1CCOCC1 | -43
C[C@H]1CN([C@@H](C)CO)C(=O)c2cc(/C=C/c3ccccc3)cnc2O[C@H]1CN(C)C(=O)CN(C)C | -53
Fc1cccc(CN2C[C@@H]3N[C@H](C2)C3c2ccc(-c3ccccc3)cc2)c1 (stereo partly specified) | -97
C=CS(=O)(=O)N(Cc1ccc(Cl)c(Cl)c1)C[C@@H](O)CO | 65*
O=C(CCN1C(=O)/C(=C/c2ccccc2)SC1=S)NCCCN1CCOCC1 | -56
COc1cc(CN2C[C@@H]3N[C@H](C2)C3c2ccc(-c3cccc(OC)c3)cc2)cc(OC)c1 (stereo partly specified) | 69*
CC1CCCC(C)N1C(=S)NCc1ccco1 (stereo unspecified) | -47
CN(C)c1ccc(/C=N/N(CCC#N)C2=NS(=O)(=O)c3ccccc32)cc1 | -52
C=CCC1NS(=O)(=O)OC(CCc2ccccc2)C1O (stereo unspecified) | 104*
O=C(c1ccc(NC(=O)C2(c3ccccc3)CCOCC2)cc1)N1CCOCC1 | -41
COc1ccc(CC(CC(=O)O)C(=O)Nc2ccc(OC)cc2)cc1 (stereo unspecified) | 50*
CCOc1ccc(CN2CCNC(=O)C2CC(=O)NCc2ccccn2)cc1 (stereo unspecified) | -48
COc1c(O)cc(O)c2c(=O)cc(-c3ccccc3)oc12 | 64*
Cc1cccc(C)c1NC(=O)C(NC(=O)c1ccccn1)c1ccc([N+](=O)[O-])cc1 (stereo unspecified) | -42
